Results taken from ChEMBL document CHEMBL4312029, “Structure-activity relationship studies and in vitro and in vivo anticancer activity of novel 3-aroyl-1,4-diarylpyrroles against solid tumors and hematological malignancies” (Eur J Med Chem, 2020).
Activity calls are given as the source filed them. The rule behind the calls is not given here.

Experiments:
Homo sapiens [1] = assay: Antitumor activity against human ES2 cells xenografted in BALB/c nu/nu mouse assessed as increase in caspase 9 expression in tumor tissue at 20 mg/kg, ip administered every 2 days for 40 days and measured on day 40 by immunofluorescence analysis; assay type: functional, organism-based
How it was run: (§1)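 Nude mice bearing back tumors from injected T24 or ES-2 cells, treated versus saline controls. Tumors collected on Day 40 and marker expression in tumor tissue assessed by immunofluorescence staining.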

[2] = Cytotoxicity against IM resistant human LAMA84-r cells assessed as reduction in cell viability incubated for 48 hrs by MTT assay; assay type: functional, cell-based
Tubulin = assay: Inhibition of tubulin polymerization (unknown origin) incubated for 15 mins followed by GTP addition and measured for 20 mins by spectrophotometry; assay type: protein-complex assay, Homo sapiens
How it was run: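 Tubulin assembly assay with tubulin at 10 µM. IC50 for inhibition of polymerization; run in duplicate or triplicate.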

Homo sapiens [3] = assay: Antitumor activity against human ES2 cells xenografted in BALB/c nu/nu mouse assessed as reduction in Ki67 expression in tumor tissue at 20 mg/kg, ip administered every 2 days for 40 days and measured on day 40 by immunofluorescence analysis; assay type: functional, organism-based; how it was run: as §1
HT-29 = assay: Cytotoxicity against human HT-29 cells assessed as reduction in cell viability incubated for 48 hrs by MTT assay; assay type: functional, cell-based; conditions: for IC50: HT-29, 48 h
Homo sapiens [4] = assay: Antitumor activity against human ES2 cells xenografted in BALB/c nu/nu mouse assessed as reduction in tumor weight at 20 mg/kg, ip administered every 2 days for 40 days and measured on day 40; assay type: functional, organism-based
How it was run: (§2)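 T24 or ES-2 cells injected on the backs of nude mice; saline-treated control group. Mice euthanized on Day 40, tumors excised, and tumor volume and weight measured.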

[5] = Cytotoxicity against human SK-N-BE cells assessed as reduction in cell viability incubated for 48 hrs by MTT assay; assay type: functional, cell-based
How it was run: (§3)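 Increasing concentrations applied to glioblastoma and neuroblastoma lines to give dose-response viability curves; cytotoxic IC50 from triplicate experiments. Incubation 48 h, except U343MG at 72 h.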

T-24 [6] = assay: Cytotoxicity against human T24 cells assessed as reduction in cell viability incubated for 48 hrs by MTT assay; assay type: functional, cell-based; conditions: T-24, 48 h
MCF7 = assay: Cytotoxicity against human MCF7 cells assessed as reduction in cell growth incubated for 96 hrs by MTT assay; assay type: functional, cell-based; conditions: MCF7, 96 h
How it was run: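 Growth inhibition of human breast carcinoma cells, reported as IC50; run in duplicate or triplicate.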

T-24 [7] = assay: Antitumor activity against human T24 cells xenografted in BALB/c nu/nu mouse assessed as reduction in tumor volume at 20 mg/kg, ip administered every 2 days for 40 days and measured on day 40; assay type: functional, organism-based; how it was run: as §2
T-24 [8] = assay: Antitumor activity against human T24 cells xenografted in BALB/c nu/nu mouse assessed as reduction in tumor weight at 20 mg/kg, ip administered every 2 days for 40 days and measured on day 40; assay type: functional, organism-based; how it was run: as §2
KBM5 [9] = assay: Cytotoxicity against human KBM5 cells expressing IM- sensitive wild type Bcr/Abl assessed as reduction in cell viability incubated for 48 hrs by MTT assay; assay type: functional, cell-based; conditions: KBM5, 48 h
KU812 cell line = assay: Cytotoxicity against human KU812 cells expressing IM- sensitive wild type Bcr/Abl assessed as reduction in cell viability incubated for 48 hrs by MTT assay; assay type: functional, cell-based; conditions: KU812, 48 h
U-87 MG = assay: Cytotoxicity against human U87MG cells assessed as reduction in cell viability incubated for 48 hrs by MTS assay; assay type: functional, cell-based, U-87MG ATCC; conditions: for inhibition: U-87MG ATCC; how it was run: as §3
Homo sapiens [10] = assay: Antitumor activity against human ES2 cells xenografted in BALB/c nu/nu mouse assessed as reduction in CD31 expression in tumor tissue at 20 mg/kg, ip administered every 2 days for 40 days and measured on day 40 by immunofluorescence analysis; assay type: functional, organism-based; how it was run: as §1
T98G = assay: Cytotoxicity against human T98G cells assessed as reduction in cell viability incubated for 48 hrs by MTS assay; assay type: functional, cell-based; how it was run: as §3
SW480 = assay: Cytotoxicity against human SW480 cells assessed as reduction in cell viability incubated for 48 hrs by MTT assay; assay type: functional, cell-based; conditions: for IC50: SW480, 48 h
HCT-116 = assay: Cytotoxicity against human HCT116 cells assessed as reduction in cell viability incubated for 48 hrs by MTT assay; assay type: functional, cell-based; conditions: for IC50: HCT-116, 48 h
Tubulin (Homo sapiens) = Tubulin (Homo sapiens) (UniProt P68371+Q9H4B7+P0DPH7+P68366+Q13509+Q71U36+P04350+Q3ZCM7+P07437+P68363+Q9BQE3+Q6PEY2+Q13885+Q9BVA1+Q9BUF5); assay: Inhibition of [3H]colchicine binding to tubulin (unknown origin) at 5 uM incubated for 10 mins by DEAE-cellulose filter method relative to control; assay type: protein-complex assay
[11] = Cytotoxicity against human LAMA84-s cells expressing IM-sensitive wild type Bcr/Abl assessed as reduction in cell viability incubated for 48 hrs by MTT assay; assay type: functional, cell-based
T-24 [12] = assay: Antitumor activity against human T24 cells xenografted in BALB/c nu/nu mouse assessed as reduction in Bcl2 expression in tumor tissue at 20 mg/kg, ip administered every 2 days for 40 days and measured on day 40 by immunofluorescence analysis; assay type: functional, organism-based; how it was run: as §1
PBMC = assay: Cytotoxicity against human PBMC assessed as cell viability by MTT assay; assay type: cell-based
T-24 [13] = assay: Antitumor activity against human T24 cells xenografted in BALB/c nu/nu mouse assessed as increase in caspase 3 expression in tumor tissue at 20 mg/kg, ip administered every 2 days for 40 days and measured on day 40 by immunofluorescence analysis; assay type: functional, organism-based; how it was run: as §1
T-24 [14] = assay: Antitumor activity against human T24 cells xenografted in BALB/c nu/numouse assessed as increase in Bax expression in tumor tissue at 20 mg/kg, ip administered every 2 days for 40 days and measured on day 40 by immunofluorescence analysis; assay type: functional, organism-based; how it was run: as §1
T-24 [15] = assay: Antitumor activity against human T24 cells xenografted in BALB/c nu/nu mouse assessed as increase in caspase 9 expression in tumor tissue at 20 mg/kg, ip administered every 2 days for 40 days and measured on day 40 by immunofluorescence analysis; assay type: functional, organism-based; how it was run: as §1
Homo sapiens [16] = assay: Antitumor activity against human ES2 cells xenografted in BALB/c nu/nu mouse assessed as reduction in Bcl2 expression in tumor tissue at 20 mg/kg, ip administered every 2 days for 40 days and measured on day 40 by immunofluorescence analysis; assay type: functional, organism-based; how it was run: as §1
Homo sapiens [17] = assay: Antitumor activity against human ES2 cells xenografted in BALB/c nu/nu mouse assessed as reduction in tumor volume at 20 mg/kg, ip administered every 2 days for 40 days and measured on day 40; assay type: functional, organism-based; how it was run: as §2
Homo sapiens [18] = assay: Antitumor activity against human ES2 cells xenografted in BALB/c nu/nu mouse assessed as increase in Bax expression in tumor tissue at 20 mg/kg, ip administered every 2 days for 40 days and measured on day 40 by immunofluorescence analysis; assay type: functional, organism-based; how it was run: as §1
SW-620 = assay: Cytotoxicity against human SW620 cells assessed as reduction in cell viability incubated for 48 hrs by MTT assay; assay type: functional, cell-based; conditions: for IC50: SW-620, 48 h
T-24 [19] = assay: Antitumor activity against human T24 cells xenografted in BALB/c nu/nu mouse assessed as reduction in CD31 expression in tumor tissue at 20 mg/kg, ip administered every 2 days for 40 days and measured on day 40 by immunofluorescence analysis; assay type: functional, organism-based; how it was run: as §1
[20] = Cytotoxicity against human SK-N-BE(2)C cells assessed as reduction in cell viability incubated for 48 hrs by MTT assay; assay type: functional, cell-based; how it was run: as §3
T-24 [21] = assay: Antitumor activity against human T24 cells xenografted in BALB/c nu/nu mouse assessed as reduction in Ki67 expression in tumor tissue at 20 mg/kg, […] days for 40 days and measured on day 40 by immunofluorescence analysis; assay type: functional, organism-based; how it was run: as §1
[22] = (§4) Cytotoxicity against human U343MG cells assessed as reduction in cell viability incubated for 72 hrs by MTS assay; assay type: functional, cell-based; conditions: U-343MG; how it was run: as §3
Homo sapiens [23] = species on record: Homo sapiens; assay: as §4; assay type: functional, cell-based; how it was run: as §3
Homo sapiens [24] = assay: Antitumor activity against human ES2 cells xenografted in BALB/c nu/nu mouse assessed as increase in caspase 3 expression in tumor tissue at 20 mg/kg, ip administered every 2 days for 40 days and measured on day 40 by immunofluorescence analysis; assay type: functional, organism-based; how it was run: as §1
KBM5 [25] = assay: Cytotoxicity against human KBM5 cells expressing IM-resistant Bcr/Abl T315I mutant assessed as reduction in cell viability incubated for 48 hrs by MTT assay; assay type: functional, cell-based; conditions: KBM5, 48 h

In the case of `COc1cc(C(=O)c2cn(-c3cccc(N)c3)cc2-c2ccc(N)cc2)cc(OC)c1OC`, the Activity (Homo sapiens [1]) is reported as “Active”, the IC50 [2] is reported as 12 nM and the IC50 (Tubulin) is reported as 470 nM. The inhibition (Homo sapiens [3]) was “Active”, the inhibition (HT-29) was “Dose-dependent effect” and the IC50 (HT-29) was 51 nM. The inhibition (Homo sapiens [4]) was “Active”, the IC50 [5] was 221 nM and the IC50 (T-24 [6]) was 12 nM. For the same molecule, the IC50 (MCF7) was 14 nM, the inhibition (T-24 [7]) was “Active” and the inhibition (T-24 [8]) was “Active”. For the same molecule, the IC50 (KBM5 [9]) was 14 nM, the IC50 (KU812 cell line) was 8 nM and the Emax (U-87 MG) was 32%. The IC50 (U-87 MG) was 30.9 to 31 nM, the inhibition (U-87 MG) was “Dose-dependent effect” and the inhibition (Homo sapiens [10]) was “Active”. For the same molecule, the Emax (T98G) was 41.3%, the IC50 (T98G) was 36.6 to 37 nM and the inhibition (T98G) was “Dose-dependent effect”. For the same molecule, the inhibition (SW480) was “Dose-dependent effect”, the IC50 (SW480) was 48 nM and the inhibition (HCT-116) was “Dose-dependent effect”. For the same molecule, the IC50 (HCT-116) was 27 nM, the inhibition (Tubulin (Homo sapiens)) was 92% and the IC50 [11] was 10 nM. The inhibition (T-24 [12]) was “Active”, the Activity (PBMC) was “Non-Toxic” and the Activity (T-24 [13]) was “Active”. The Activity (T-24 [14]) was “Active”, the Activity (T-24 [15]) was “Active” and the inhibition (Homo sapiens [16]) was “Active”. The inhibition (Homo sapiens [17]) was “Active”, the Activity (Homo sapiens [18]) was “Active” and the inhibition (SW-620) was “Dose-dependent effect”. For the same molecule, the IC50 (SW-620) was 28 nM, the inhibition (T-24 [19]) was “Active” and the IC50 [20] was 56 nM. The inhibition (T-24 [21]) was “Active”, the Emax [22] was 36.3% and the IC50 [22] was 11.9 to 12 nM. For the same molecule, the inhibition (Homo sapiens [23]) was “Dose-dependent effect”, the Activity (Homo sapiens [24]) was “Active” and the IC50 (KBM5 [25]) was 16 nM.
For `COc1cc(C(=O)c2cn(-c3cccc(N)c3)cc2-c2ccccc2F)cc(OC)c1OC`, the IC50 [2] was 14 nM, the IC50 (Tubulin) was 500 nM and the inhibition (HT-29) was “Dose-dependent effect”. For the same molecule, the IC50 (HT-29) was 56 nM, the IC50 [5] was 244 nM and the IC50 (T-24 [6]) was 34 nM. The IC50 (MCF7) was 17 nM, the IC50 (KBM5 [9]) was 18 nM and the IC50 (KU812 cell line) was 14 nM. For the same molecule, the Emax (U-87 MG) was 22%, the IC50 (U-87 MG) was 61 to 61.4 nM and the inhibition (U-87 MG) was “Dose-dependent effect”. The Emax (T98G) was 38.4%, the IC50 (T98G) was 54 to 54.4 nM and the inhibition (T98G) was “Dose-dependent effect”. For the same molecule, the inhibition (SW480) was “Dose-dependent effect”, the IC50 (SW480) was 162 nM and the inhibition (HCT-116) was “Dose-dependent effect”. For the same molecule, the IC50 (HCT-116) was 42 nM, the inhibition (Tubulin (Homo sapiens)) was 90% and the IC50 [11] was 15 nM. For the same molecule, the Activity (PBMC) was “Non-Toxic”, the inhibition (SW-620) was “Dose-dependent effect” and the IC50 (SW-620) was 123 nM. It also gave an IC50 [20] of 106 nM, an Emax [22] of 31% and an IC50 [22] of 68.9 to 69 nM. For the same molecule, the inhibition (Homo sapiens [23]) was “Dose-dependent effect” and the IC50 (KBM5 [25]) was 22 nM.
